Assay results reported in ChEMBL document CHEMBL5214983, “New Dual P-Glycoprotein (P-gp) and Human Carbonic Anhydrase XII (hCA XII) Inhibitors as Multidrug Resistance (MDR) Reversers in Cancer Cells” (J Med Chem, 2022).

Key:
[1] = Stability in PBS measured by LC-MS/MS analysis; type: physicochemical; details: buffer
How it was run: (§1)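 Analyte at 1 μM in PBS or in pooled human plasma, incubated at 37 °C for 0, 30, 60 and 120 min, in triplicate. Internal standard verapamil added, mixture centrifuged, supernatant dried and redissolved. Analyte quantified by LC-MS/MS. Half-life taken from the slope of ln(concentration) versus time. Ketoprofen ethyl ester served as plasma activity reference.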

[2] = Stability in human plasma assessed as half-life measured by LC-MS/MS analysis; type: ADME, cell-free; how it was run: as §1
[3] = biological target: T1, ATP-dependent translocase ABCB1 (Homo sapiens, UniProt P08183); experiment: Inhibition of P-gp in doxorubicin-resistant human A549 cells overexpressing P-gp assessed as Vmax at 1 uM in presence of 0 to 100 uM doxorubicin […]; type: cell-based; details: a549, 1 µM
T1 sequence (P08183 whole entry): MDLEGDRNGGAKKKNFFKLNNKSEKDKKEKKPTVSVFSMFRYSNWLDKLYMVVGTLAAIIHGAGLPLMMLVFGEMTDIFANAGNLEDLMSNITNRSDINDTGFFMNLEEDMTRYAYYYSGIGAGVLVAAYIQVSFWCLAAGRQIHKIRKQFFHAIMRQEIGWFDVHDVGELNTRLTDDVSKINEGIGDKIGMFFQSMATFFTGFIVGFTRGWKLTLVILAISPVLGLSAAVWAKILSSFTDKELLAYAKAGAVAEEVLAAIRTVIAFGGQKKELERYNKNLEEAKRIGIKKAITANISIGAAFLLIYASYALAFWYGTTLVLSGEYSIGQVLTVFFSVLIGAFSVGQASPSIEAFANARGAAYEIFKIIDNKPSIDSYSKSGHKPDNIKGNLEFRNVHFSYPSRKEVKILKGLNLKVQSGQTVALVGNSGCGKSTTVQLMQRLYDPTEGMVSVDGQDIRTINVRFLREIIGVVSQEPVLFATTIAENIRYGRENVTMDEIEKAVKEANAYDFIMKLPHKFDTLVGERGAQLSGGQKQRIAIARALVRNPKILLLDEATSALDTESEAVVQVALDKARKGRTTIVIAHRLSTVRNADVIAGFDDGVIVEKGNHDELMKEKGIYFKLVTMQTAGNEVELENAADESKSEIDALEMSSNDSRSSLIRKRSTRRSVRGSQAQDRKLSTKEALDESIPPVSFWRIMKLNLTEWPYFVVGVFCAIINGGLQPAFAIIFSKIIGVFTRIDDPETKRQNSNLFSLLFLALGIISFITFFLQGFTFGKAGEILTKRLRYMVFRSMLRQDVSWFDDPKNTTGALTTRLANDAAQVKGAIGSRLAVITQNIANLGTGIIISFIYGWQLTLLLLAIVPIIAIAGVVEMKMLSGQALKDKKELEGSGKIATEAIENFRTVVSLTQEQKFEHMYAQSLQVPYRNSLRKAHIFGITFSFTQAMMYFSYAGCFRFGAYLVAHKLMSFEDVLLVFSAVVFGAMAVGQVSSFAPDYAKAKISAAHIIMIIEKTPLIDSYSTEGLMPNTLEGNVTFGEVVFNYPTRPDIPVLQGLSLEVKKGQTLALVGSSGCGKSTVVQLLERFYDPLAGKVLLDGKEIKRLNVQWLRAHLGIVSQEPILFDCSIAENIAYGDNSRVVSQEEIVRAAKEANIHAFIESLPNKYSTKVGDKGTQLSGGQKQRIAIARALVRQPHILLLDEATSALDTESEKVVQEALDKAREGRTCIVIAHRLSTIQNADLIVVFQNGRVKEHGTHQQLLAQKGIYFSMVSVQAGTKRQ
How it was run: (§2)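 Cells incubated 20 min with 0–100 μM doxorubicin, alone or with compound at 1 or 3 μM. A parallel set was left a further 10 min at 37 °C, then intracellular drug measured. Doxorubicin extruded (nmol/min/mg protein) plotted against initial concentration and fitted to Michaelis–Menten to give Vmax and Km. Mean ± SD.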

[4] = biological target: T1, ATP-dependent translocase ABCB1; experiment: Inhibition of P-gp in doxorubicin-resistant carbonic anhydrase knockout human HT-29 cells overexpressing P-gp assessed as Vmax at 1 uM in presence of 0 to 100 uM doxorubicin […]; type: cell-based; details: ht-29, 1 µM; how it was run: as §2
[5] = biological target: T1, ATP-dependent translocase ABCB1; experiment: Inhibition of P-gp in human A549 cells overexpressing P-gp assessed as Vmax at 3 uM in presence of 0 to 100 uM doxorubicin […]; type: cell-based; details: a549, 3 µM; how it was run: as §2
[6] = biological target: T1, ATP-dependent translocase ABCB1; experiment: Inhibition of P-gp in doxorubicin-resistant human HT-29 cells overexpressing P-gp assessed as increase in doxorubicin retention 3 uM in presence of 5 uM doxorubicin measured after 24 hrs by spectrophotometric method; type: cell-based; details: ht-29, 24 h
How it was run: (§3)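 Resistant cells (wild-type, P-gp KO or hCA XII KO; KO lines selected with 1 μg/mL puromycin) exposed to 5 μM doxorubicin alone or with test compound at 1 or 3 μM. Cells washed, trypsinized and extracted in ethanol/0.3 N HCl. Doxorubicin fluorescence read at ex 475/em 553 nm and converted to nmol/mg cell protein with a calibration curve. Mean ± SD, n = 3.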

[7] = biological target: T1, ATP-dependent translocase ABCB1; experiment: Inhibition of P-gp in doxorubicin-resistant human A549 cells overexpressing P-gp assessed as increase in doxorubicin retention 3 uM in presence of 5 uM doxorubicin measured after 24 hrs by spectrophotometric method; type: cell-based; details: a549, 24 h; how it was run: as §3
[8] = biological target: T1, ATP-dependent translocase ABCB1; experiment: Inhibition of P-gp in doxorubicin-resistant human HT-29 cells overexpressing P-gp assessed as Vmax at 1 uM in presence of 0 to 100 uM doxorubicin […]; type: cell-based; details: ht-29, 1 µM; how it was run: as §2
[9] = biological target: T1, ATP-dependent translocase ABCB1; experiment: Inhibition of P-gp in doxorubicin-resistant carbonic anhydrase knockout human HT-29 cells overexpressing P-gp assessed as Vmax at 3 uM in presence of 0 to 100 uM doxorubicin […]; type: cell-based; details: ht-29, 3 µM; how it was run: as §2
[10] = biological target: T1, ATP-dependent translocase ABCB1; experiment: Inhibition of P-gp in doxorubicin-resistant human A549 cells overexpressing P-gp assessed as Vmax at 3 uM in presence of 0 to 100 uM doxorubicin […]; type: cell-based; details: a549, 3 µM; how it was run: as §2
[11] = biological target: T1, ATP-dependent translocase ABCB1; experiment: Inhibition of P-gp in doxorubicin-resistant human A549 cells overexpressing P-gp assessed as increase in doxorubicin retention 1 uM in presence of 5 uM doxorubicin measured after 24 hrs by spectrophotometric method; type: cell-based; details: a549, 24 h; how it was run: as §3
[12] = biological target: T1, ATP-dependent translocase ABCB1; experiment: Inhibition of P-gp in human HT-29 cells overexpressing P-gp assessed as Vmax at 1 uM in presence of 0 to 100 uM doxorubicin […]; type: cell-based; details: ht-29, 1 µM; how it was run: as §2
[13] = biological target: T1, ATP-dependent translocase ABCB1; experiment: Inhibition of P-gp in doxorubicin-resistant human HT-29 cells overexpressing P-gp assessed as increase in doxorubicin retention 1 uM in presence of 5 uM doxorubicin measured after 24 hrs by spectrophotometric method; type: cell-based; details: ht-29, 24 h; how it was run: as §3
[14] = biological target: T1, ATP-dependent translocase ABCB1; experiment: Inhibition of P-gp in doxorubicin-resistant carbonic anhydrase knockout human A549 cells overexpressing P-gp assessed as Vmax at 1 uM in presence of 0 to 100 uM doxorubicin […]; type: cell-based; details: a549, 1 µM; how it was run: as §2
[15] = biological target: T1, ATP-dependent translocase ABCB1; experiment: Inhibition of P-gp in human HT-29 cells overexpressing P-gp assessed as Vmax at 3 uM in presence of 0 to 100 uM doxorubicin […]; type: cell-based; details: ht-29, 3 µM; how it was run: as §2
[16] = biological target: T1, ATP-dependent translocase ABCB1; experiment: Inhibition of P-gp in human A549 cells overexpressing P-gp assessed as Vmax at 1 uM in presence of 0 to 100 uM doxorubicin […]; type: cell-based; details: a549, 1 µM; how it was run: as §2
[17] = biological target: T1, ATP-dependent translocase ABCB1; experiment: Inhibition of P-gp in doxorubicin-resistant human HT-29 cells overexpressing P-gp assessed as Vmax at 3 uM in presence of 0 to 100 uM doxorubicin […]; type: cell-based; details: ht-29, 3 µM; how it was run: as §2
[18] = biological target: T1, ATP-dependent translocase ABCB1; experiment: Inhibition of P-gp in doxorubicin-resistant carbonic anhydrase knockout human A549 cells overexpressing P-gp assessed as Vmax at 3 uM in presence of 0 to 100 uM doxorubicin […]; type: cell-based; details: a549, 3 µM; how it was run: as §2

Stability [1]	Stability [2]	Compound	further results
Stable	Stable	COc1cc(/C=C/C(=O)OCCCCCCN(CCCOC(=O)/C=C/c2cc(OC)c(OC)c(OC)c2)CCCOc2ccc3ccc(=O)oc3c2)cc(OC)c1OC	
Stable	Stable	COc1cc(C(=O)OCCCCCCN(CCCOC(=O)c2cc(OC)c(OC)c(OC)c2)CCCOc2ccc3ccc(=O)oc3c2)cc(OC)c1OC	Vmax [3]: 5.27 µmol/min; Vmax [4]: 4.27 µmol/min; Vmax [5]: 2.41 µmol/min; inhibition (INH) [6]: Active; inhibition (INH) [7]: Active; Vmax [8]: 4.73 µmol/min; Vmax [9]: 3.45 µmol/min; Vmax [10]: 4.14 µmol/min; inhibition (INH) [11]: Active; Vmax [12]: 3.21 µmol/min; inhibition (INH) [13]: Active; Vmax [14]: 3.6 µmol/min; Vmax [15]: 3.28 µmol/min; Vmax [16]: 2.43 µmol/min; Vmax [17]: 3.8 µmol/min; Vmax [18]: 2.92 µmol/min
Stable	Stable	COc1cc(/C=C/C(=O)OCCCCCN(CCCOC(=O)c2c3ccccc3cc3ccccc23)CCCOc2ccc3ccc(=O)oc3c2)cc(OC)c1OC	
Stable	Stable	COc1cc(/C=C/C(=O)OCCCCCCCN(CCCOC(=O)c2c3ccccc3cc3ccccc23)CCCOc2ccc3ccc(=O)oc3c2)cc(OC)c1OC	
Stable	Stable	COc1cc(/C=C/C(=O)OCCCN(CCCCCCCOC(=O)c2cc(OC)c(OC)c(OC)c2)CCCOc2ccc3ccc(=O)oc3c2)cc(OC)c1OC	
Stable	Stable	O=C(OCCCCCCCN(CCCOC(=O)c1c2ccccc2cc2ccccc12)CCCOc1ccc2ccc(=O)oc2c1)c1c2ccccc2cc2ccccc12	
Stable	Stable	COc1cc(/C=C/C(=O)OCCCCCCN(CCCOC(=O)c2c3ccccc3cc3ccccc23)CCCOc2ccc3ccc(=O)oc3c2)cc(OC)c1OC	
Stable	Stable	O=C(OCCCCCCN(CCCOC(=O)c1c2ccccc2cc2ccccc12)CCCOc1ccc2ccc(=O)oc2c1)c1c2ccccc2cc2ccccc12	
Stable	Stable	COc1cc(C(=O)OCCCN(CCCCCCCOC(=O)c2c3ccccc3cc3ccccc23)CCCOc2ccc3ccc(=O)oc3c2)cc(OC)c1OC	
Stable	Stable	COc1cc(C(=O)OCCCCCN(CCCOC(=O)c2cc(OC)c(OC)c(OC)c2)CCCOc2ccc3ccc(=O)oc3c2)cc(OC)c1OC	Vmax [3]: 5.1 µmol/min; Vmax [4]: 4.3 µmol/min; Vmax [5]: 2.35 µmol/min; inhibition (INH) [6]: Active; inhibition (INH) [7]: Active; Vmax [8]: 5.3 µmol/min; Vmax [9]: 3.22 µmol/min; Vmax [10]: 3.98 µmol/min; inhibition (INH) [11]: Active; Vmax [12]: 3.29 µmol/min; inhibition (INH) [13]: Active; Vmax [14]: 3.75 µmol/min; Vmax [15]: 3.12 µmol/min; Vmax [16]: 2.36 µmol/min; Vmax [17]: 3.21 µmol/min; Vmax [18]: 2.74 µmol/min
Stable	Stable	COc1cc(/C=C/C(=O)OCCCCCN(CCCOC(=O)/C=C/c2cc(OC)c(OC)c(OC)c2)CCCOc2ccc3ccc(=O)oc3c2)cc(OC)c1OC	
Stable	Stable	COc1cc(/C=C/C(=O)OCCCN(CCCCCCOC(=O)c2c3ccccc3cc3ccccc23)CCCOc2ccc3ccc(=O)oc3c2)cc(OC)c1OC	
Stable	Stable	O=C(OCCCCCN(CCCOC(=O)c1c2ccccc2cc2ccccc12)CCCOc1ccc2ccc(=O)oc2c1)c1c2ccccc2cc2ccccc12	
Stable	Stable	COc1cc(/C=C/C(=O)OCCCN(CCCCCCOC(=O)c2cc(OC)c(OC)c(OC)c2)CCCOc2ccc3ccc(=O)oc3c2)cc(OC)c1OC	
Stable	Stable	COc1cc(/C=C/C(=O)OCCCN(CCCCCOC(=O)c2cc(OC)c(OC)c(OC)c2)CCCOc2ccc3ccc(=O)oc3c2)cc(OC)c1OC	
Stable	Stable	COc1cc(C(=O)OCCCCCCCN(CCCOC(=O)c2cc(OC)c(OC)c(OC)c2)CCCOc2ccc3ccc(=O)oc3c2)cc(OC)c1OC	
Stable	Stable	COc1cc(C(=O)OCCCCCCCN(CCCOC(=O)c2c3ccccc3cc3ccccc23)CCCOc2ccc3ccc(=O)oc3c2)cc(OC)c1OC	
Stable	Stable	COc1cc(C(=O)OCCCN(CCCCCCOC(=O)c2c3ccccc3cc3ccccc23)CCCOc2ccc3ccc(=O)oc3c2)cc(OC)c1OC	
Stable	Stable	COc1cc(C(=O)OCCCCCN(CCCOC(=O)c2c3ccccc3cc3ccccc23)CCCOc2ccc3ccc(=O)oc3c2)cc(OC)c1OC	
Stable	Stable	COc1cc(/C=C/C(=O)OCCCN(CCCCCCCOC(=O)c2c3ccccc3cc3ccccc23)CCCOc2ccc3ccc(=O)oc3c2)cc(OC)c1OC	
Stable	Stable	COc1cc(/C=C/C(=O)OCCCCCN(CCCOC(=O)c2cc(OC)c(OC)c(OC)c2)CCCOc2ccc3ccc(=O)oc3c2)cc(OC)c1OC	
Stable	Stable	COc1cc(/C=C/C(=O)OCCCN(CCCCCOC(=O)c2c3ccccc3cc3ccccc23)CCCOc2ccc3ccc(=O)oc3c2)cc(OC)c1OC	
Stable	Stable	COc1cc(C(=O)OCCCCCCN(CCCOC(=O)c2c3ccccc3cc3ccccc23)CCCOc2ccc3ccc(=O)oc3c2)cc(OC)c1OC	
Stable	Stable	COc1cc(C(=O)OCCCN(CCCCCOC(=O)c2c3ccccc3cc3ccccc23)CCCOc2ccc3ccc(=O)oc3c2)cc(OC)c1OC	
Stable	Stable	COc1cc(/C=C/C(=O)OCCCCCCCN(CCCOC(=O)/C=C/c2cc(OC)c(OC)c(OC)c2)CCCOc2ccc3ccc(=O)oc3c2)cc(OC)c1OC	
Stable	Stable	COc1cc(/C=C/C(=O)OCCCCCCCN(CCCOC(=O)c2cc(OC)c(OC)c(OC)c2)CCCOc2ccc3ccc(=O)oc3c2)cc(OC)c1OC	
Stable	Stable	COc1cc(/C=C/C(=O)OCCCCCCN(CCCOC(=O)c2cc(OC)c(OC)c(OC)c2)CCCOc2ccc3ccc(=O)oc3c2)cc(OC)c1OC	
